Source: ChEMBL document CHEMBL1142193, “Dual targeting of GyrB and ParE by a novel aminobenzimidazole class of antibacterial compounds” (2007)
Converted amounts (≈) assume the structure as drawn. The source made the active and inactive calls. No cut-off for these calls is given here.

Assays:
Staphylococcus aureus [1] = assay: Inhibition of RNA synthesis in Staphylococcus aureus ATCC 29213 assessed as [3H]uridine incorporation; type: functional
Outline: (§1)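 Log-phase cells exposed in duplicate to compound at 5x MIC; labelled-precursor uptake measured over 15 min, stopped with 10% trichloroacetic acid. Incorporation expressed as percent of untreated control (taken as 100%).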

Staphylococcus aureus [2] = assay: Inhibition of protein synthesis in Staphylococcus aureus ATCC 29213 assessed as [3H]aminoacid incorporation; type: functional
Staphylococcus aureus [3] = assay: Antibacterial activity against Staphylococcus aureus ATCC 29213 without plasmid; type: functional
Staphylococcus aureus [4] = assay: Antibacterial activity against Staphylococcus aureus ATCC 29213 carrying plasmid expressing wild type GyrB; type: functional
Staphylococcus aureus [5] = assay: Antibacterial activity against Staphylococcus aureus ATCC 29213 carrying plasmid expressing GyrB T173N mutant; type: functional
Staphylococcus aureus [6] = assay: Antibacterial activity against Staphylococcus aureus ATCC 29213 carrying plasmid expressing GyrB T173I mutant; type: functional
Staphylococcus aureus [7] = assay: Antibacterial activity against Staphylococcus aureus ATCC 29213 carrying plasmid expressing GyrB R144I mutant; type: functional
Staphylococcus aureus [8] = assay: Antibacterial activity against Staphylococcus aureus ATCC 29213 with GyrB T173N mutation without plasmid; type: functional
Staphylococcus aureus [9] = assay: Antibacterial activity against Staphylococcus aureus ATCC 29213 with GyrB T173I mutation without plasmid; type: functional
Staphylococcus aureus [10] = assay: Antibacterial activity against Staphylococcus aureus ATCC 29213 with GyrB R144I mutation without plasmid; type: functional
Staphylococcus aureus [11] = assay: Inhibition of DNA synthesis in Staphylococcus aureus ATCC 29213 assessed as [3H]thymidine incorporation; type: functional; outline: as §1
Escherichia coli = assay: Reduction in steady-state levels of supercoiled pUC18 in Escherichia coli CAG12184 tolC mutant; type: functional, organism-based
Outline: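 Cells carrying pUC18 grown at 37°C in caMHB with 100 µg/ml ampicillin to OD600 0.5, then exposed 1 h at 37°C with shaking to a twofold dilution series spanning the MIC. Plasmid isolated, concentrated, run on 1% TBE-agarose alongside supercoiled markers for 16 h, stained with ethidium bromide.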

Staphylococcus aureus [12] = assay: Antibacterial activity against Staphylococcus aureus ATCC 29213 after 18 to 20 hrs; type: functional
Outline: (§2)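 MICs followed CLSI guidelines. Strains were grown overnight at 35°C on solid medium. Inocula were prepared with a Prompt system. Compounds were serially diluted twofold in 100% DMSO at 200x and diluted 1:200 into medium, for a final 0.5% DMSO. Plates were incubated at 35°C for 18 to 20 h and read visually. A twofold MIC variation was taken as assay error.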

Staphylococcus aureus [13] = assay: Antibacterial activity against Staphylococcus aureus ATCC 29213 with GyrB T173N mutation after 18 to 20 hrs; type: functional; outline: as §2
Staphylococcus aureus [14] = assay: Antibacterial activity against Staphylococcus aureus ATCC 29213 with GyrB T173I mutation after 18 to 20 hrs; type: functional; outline: as §2
Staphylococcus aureus [15] = assay: Antibacterial activity against novobiocin-resistant Staphylococcus aureus ATCC 29213 with GyrB R144I mutation after 18 to 20 hrs; type: functional; outline: as §2
Staphylococcus aureus [16] = assay: Antibacterial activity against Staphylococcus aureus ATCC 29213 with GyrB T173N and GrlB T166A mutation after 18 to 20 hrs; type: functional; outline: as §2
Staphylococcus aureus [17] = assay: Antibacterial activity against Staphylococcus aureus ATCC 29213 with GyrB T173I and GrlB T166A mutation after 18 to 20 hrs; type: functional; outline: as §2
Streptococcus pneumoniae [18] = assay: Antibacterial activity against Streptococcus pneumoniae ATCC BAA-255 after 18 to 20 hrs; type: functional; outline: as §2
Streptococcus pneumoniae [19] = assay: Antibacterial activity against novobiocin-resistant Streptococcus pneumoniae ATCC BAA-255 with GyrB S127L mutation after 18 to 20 hrs; type: functional; outline: as §2
Streptococcus pneumoniae [20] = assay: Antibacterial activity against Streptococcus pneumoniae ATCC BAA-255 with ParE T172A mutation after 18 to 20 hrs; type: functional; outline: as §2
Streptococcus pneumoniae [21] = assay: Antibacterial activity against Streptococcus pneumoniae ATCC BAA-255 with ParE T172I mutation after 18 to 20 hrs; type: functional; outline: as §2
Streptococcus pneumoniae [22] = assay: Antibacterial activity against Streptococcus pneumoniae ATCC BAA-255 with GyrB T172A and ParE T172A mutation after 18 to 20 hrs; type: functional; outline: as §2
Enterococcus faecalis [23] = assay: Antibacterial activity against Enterococcus faecalis ATCC 29212 after 18 to 20 hrs; type: functional; outline: as §2
Enterococcus faecalis [24] = assay: Antibacterial activity against Enterococcus faecalis ATCC 29212 with ParE T169A mutation after 18 to 20 hrs; type: functional; outline: as §2
Enterococcus faecalis [25] = assay: Antibacterial activity against Enterococcus faecalis ATCC 29212 with GyrB T167A mutation after 18 to 20 hrs; type: functional; outline: as §2
Enterococcus faecalis [26] = assay: Antibacterial activity against Enterococcus faecalis ATCC 29212 with GyrB T167I mutation after 18 to 20 hrs; type: functional; outline: as §2
Enterococcus faecalis [27] = assay: Antibacterial activity against Enterococcus faecalis ATCC 29212 with GyrB T167I and ParE T169A mutation after 18 to 20 hrs; type: functional; outline: as §2
Enterococcus faecalis [28] = assay: Antibacterial activity against Enterococcus faecalis ATCC 29212 with GyrB T167A and ParE T169A mutation after 18 to 20 hrs; type: functional; outline: as §2
Haemophilus influenzae [29] = assay: Antibacterial activity against Haemophilus influenzae ATCC 51907 after 18 to 20 hrs; type: functional; outline: as §2
Haemophilus influenzae [30] = assay: Antibacterial activity against novobiocin-resistant Haemophilus influenzae ATCC 51907 with GyrB R140C mutation after 18 to 20 hrs; type: functional; outline: as §2
Haemophilus influenzae [31] = assay: Antibacterial activity against novobiocin-resistant Haemophilus influenzae ATCC 51907 with GyrB R140H mutation after 18 to 20 hrs; type: functional; outline: as §2
Haemophilus influenzae [32] = assay: Antibacterial activity against novobiocin-resistant Haemophilus influenzae ATCC 51907 with GyrB R140L mutation after 18 to 20 hrs; type: functional; outline: as §2
Haemophilus influenzae [33] = assay: Antibacterial activity against Haemophilus influenzae ATCC 51907 with GyrB T169I mutation after 18 to 20 hrs; type: functional; outline: as §2

Structure (SMILES) | MIC (Staphylococcus aureus [3]) [µg/mL] | MIC (Staphylococcus aureus [4]) [µg/mL] | MIC (Staphylococcus aureus [5]) [µg/mL] | MIC (Staphylococcus aureus [6]) [µg/mL] | MIC (Staphylococcus aureus [7]) [µg/mL] | MIC (Staphylococcus aureus [8]) [µg/mL] | MIC (Staphylococcus aureus [9]) [µg/mL] | MIC (Staphylococcus aureus [10]) [µg/mL] | Activity (Escherichia coli) | MIC (Staphylococcus aureus [12]) [µg/mL] | MIC (Staphylococcus aureus [13]) [µg/mL] | MIC (Staphylococcus aureus [14]) [µg/mL] | MIC (Staphylococcus aureus [15]) [µg/mL] | MIC (Staphylococcus aureus [16]) [µg/mL] | MIC (Staphylococcus aureus [17]) [µg/mL] | MIC (Streptococcus pneumoniae [18]) [µg/mL] | MIC (Streptococcus pneumoniae [19]) [µg/mL] | MIC (Streptococcus pneumoniae [20]) [µg/mL] | MIC (Streptococcus pneumoniae [21]) [µg/mL] | MIC (Streptococcus pneumoniae [22]) [µg/mL] | other results
CO[C@H]1/C=C/O[C@@]2(C)Oc3c(C)c(O)c4c(O)c(c(/C=N/N5CCN(C)CC5)c(O)c4c3C2=O)NC(=O)/C(C)=C\C=C\[C@H](C)[C@H](O)[C@@H](C)[C@@H](O)[C@@H](C)[C@H](OC(C)=O)[C@@H]1C | – | – | – | – | – | – | – | – | – | – | – | – | – | – | – | – | – | – | – | – | Activity (Staphylococcus aureus [1]): Active; Activity (Staphylococcus aureus [2]): Active
CCNC(=O)Nc1nc2cc(-c3cnc(OC)nc3)c(OC)cc2[nH]1 | 2 (≈ 5.84 µM) | 2 (≈ 5.84 µM) | 8 (≈ 23.4 µM) | 8 (≈ 23.4 µM) | 2 (≈ 5.84 µM) | 8 (≈ 23.4 µM) | 8 (≈ 23.4 µM) | 2 (≈ 5.84 µM) | Dose-dependent effect | 2 (≈ 5.84 µM) | 16 (≈ 46.7 µM) | 16 (≈ 46.7 µM) | 4 (≈ 11.7 µM) | > 64 | > 64 | 0.5 (≈ 1.46 µM) | 0.5 (≈ 1.46 µM) | 8 (≈ 23.4 µM) | 4 (≈ 11.7 µM) | 64 (≈ 187 µM) | Inhibition (Staphylococcus aureus [11]): 80%; Inhibition (Staphylococcus aureus [1]): 20%; Inhibition (Staphylococcus aureus [2]): 20%; MIC (Enterococcus faecalis [23]): 1 µg/mL (≈ 2.92 µM); MIC (Enterococcus faecalis [24]): 8 µg/mL (≈ 23.4 µM); MIC (Enterococcus faecalis [25]): 0.5 µg/mL (≈ 1.46 µM); MIC (Enterococcus faecalis [26]): 1 µg/mL (≈ 2.92 µM); MIC (Enterococcus faecalis [27]): > 64 µg/mL; MIC (Enterococcus faecalis [28]): > 64 µg/mL; MIC (Haemophilus influenzae [29]): 4 µg/mL (≈ 11.7 µM); MIC (Haemophilus influenzae [30]): 2 µg/mL (≈ 5.84 µM); MIC (Haemophilus influenzae [31]): 2 µg/mL (≈ 5.84 µM); MIC (Haemophilus influenzae [32]): 4 µg/mL (≈ 11.7 µM); MIC (Haemophilus influenzae [33]): > 64 µg/mL
CCNC(=O)Nc1nc2cc(-c3cccnc3)cc(-c3ncccc3F)c2[nH]1 | 0.06 (≈ 0.159 µM) | 0.06 (≈ 0.159 µM) | 0.25 (≈ 0.664 µM) | 0.13 (≈ 0.345 µM) | 0.06 (≈ 0.159 µM) | 0.25 (≈ 0.664 µM) | 0.25 (≈ 0.664 µM) | 0.06 (≈ 0.159 µM) | Dose-dependent effect | 0.03 (≈ 0.0797 µM) | 0.5 (≈ 1.33 µM) | 0.5 (≈ 1.33 µM) | 0.06 (≈ 0.159 µM) | > 8 | 4 (≈ 10.6 µM) | 0.004 (≈ 0.0106 µM) | 0.002 (≈ 0.00531 µM) | 0.016 (≈ 0.0425 µM) | 0.016 (≈ 0.0425 µM) | 0.25 (≈ 0.664 µM) | MIC (Enterococcus faecalis [23]): 0.032 µg/mL (≈ 0.085 µM); MIC (Enterococcus faecalis [24]): 0.064 µg/mL (≈ 0.17 µM); MIC (Enterococcus faecalis [25]): 0.032 µg/mL (≈ 0.085 µM); MIC (Enterococcus faecalis [26]): 0.064 µg/mL (≈ 0.17 µM); MIC (Enterococcus faecalis [27]): 1 µg/mL (≈ 2.66 µM); MIC (Enterococcus faecalis [28]): 0.5 µg/mL (≈ 1.33 µM); MIC (Haemophilus influenzae [29]): 1 µg/mL (≈ 2.66 µM); MIC (Haemophilus influenzae [30]): 1 µg/mL (≈ 2.66 µM); MIC (Haemophilus influenzae [31]): 1 µg/mL (≈ 2.66 µM); MIC (Haemophilus influenzae [32]): 1 µg/mL (≈ 2.66 µM); MIC (Haemophilus influenzae [33]): > 64 µg/mL
